Measurements from PubChem BioAssay AID504490 (NMMLSC, 2011).
In all, about 340,000 compounds went through this assay and about 1,100 (0.32%) were called active.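 Rule for the calls: active = inhibition above a set limit, near 3 SD of compounds lacking own fluorescence (cut at about 54% in these data); inactive = the rest.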 The entries come from a sample that favours actives as a whole.

Each compound was assayed on beta-arrestin 1 C-terminal peptide binding to AP2 beta2-adaptin appendage (human) (assay: blockers of arrestin peptide association with AP2 adaptin – biochemical, GPCR trafficking, flow cytometry, primary screen (AID 504490;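 note: plate controls were DMSO wells for no effect and 5 µM unlabelled arrestin peptide for full effect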)). Conditions: FITC-arrestin peptide / GST-AP2 beads, at 10 µM, hits give high values, AP2 beta2 appendage carries R879A mutation.
Procedure, shortened: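 System: GST-tagged AP2 beta2-adaptin appendage (R879A) on 4 µm glutathione beads / Reagent: FITC-arrestin peptide, 50 nM / Detection: HyperCyt-sampled flow cytometry, FL1 channel, ex 488/em 535 nm / Timing: 12 min plus 1 h, RT / Buffer or medium: PBS plus Tween 20 (0.05%) and BSA (0.1%)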

inhibition, inactive:
Cc1ccc(NC(=O)CN2C(=O)NC(C)(c3ccc(Cl)cc3)C2=O)c(Br)c1 (stereo not given) -0.27%
Cc1ccc2nsnc2c1S(=O)(=O)N1CCCC1C(=O)O (stereo not given) 19.9%
CC(C)(C)OC(=O)N1CCC(NC(=O)c2[nH]cnc2C(=O)N[C@@H](Cc2ccccc2)C(=O)OCc2ccccc2)CC1 9.22%
CCc1ccccc1N(CC(=O)NCC1CCCO1)C(=O)CCC(=O)Nc1nccs1 (stereo not given) -16.6%
O=C(CSc1nnc(COc2ccc(Cl)cc2)n1Cc1ccco1)N1CCNC1=O -11.3%
O=[N+]([O-])c1ccccc1N/N=C1\CCc2ccccc21 -6.42%
O=C(NNC(=O)C1C2CCC(C2)C1C(=O)O)c1ccc(Cl)cc1 (stereo not given) 10.1%
CC(=O)Nc1ccc(NC(=O)CN2C(=O)COc3ccc(S(=O)(=O)N4CCCCC4)cc32)cc1 -9.58%
O=C(OCc1nc2ccccc2[nH]1)C1CCCCC1 -0.04%
CC(=O)Nc1ccc(S(=O)(=O)N2CCN(C(=O)c3ccccc3F)CC2)cc1 -16.7%
Cn1c(N)c(C(=O)COC(=O)c2cnc(Cl)c(Cl)c2)c(=O)n(C)c1=O -4.58%
Cc1ccc(S(=O)(=O)N2CCN(C(=O)Cn3c(=O)cnc4ccccc43)CC2)c(C)c1 -13.3%
Cc1cc(/C=C2\SC(=Nc3ccc(N4CCOCC4)cc3)N(C)C2=O)c(C)n1-c1cccnc1 -3.18%
O=P(c1ccc2c(c1)OCCO2)(N1CCOCC1)N1CCOCC1 1.28%
CC(Sc1ncnc2c1cnn2-c1ccccc1)C(=O)Nc1ccc(N2CCOCC2)cc1 (stereo not given) 52.7%
COCCNC(=O)c1snc2ccc(Cl)cc12 2.57%
COCC(C)OC(=O)c1c(N)n(CCCN2CCOCC2)c2nc3ccccc3nc12 (stereo not given) -8.22%
COc1ccc([C@H]2CC(=O)C=C(c3ccc(C)cc3)C2)cc1 18.7%
Cc1ccc(S(=O)(=O)N2CCCCC2)cc1NC(=O)CCNC(=O)c1ccccc1 2.03%
Cn1cc(CCC(=O)N2CCCC(C(=O)c3ccc(C(C)(C)C)cc3)C2)cn1 (stereo not given) 5.89%
Cc1coc2c(O)cc3c(c12)OC1(N2CCCCC2)C(=O)NCCCC31 (stereo not given) 9.81%
COc1ccc(CNCCCn2cnc3c(OCc4ccccc4)ncnc32)cc1 3.96%
CCOc1ccc(/C=C2\SC(=S)N(NC(=O)c3ccncc3)C2=O)cc1OC 18.7%
CSCC[C@H](NC(=O)N1CCn2c1nc1ccccc12)C(=O)NC1CCCCC1 -6.82%
Cc1ccc(C)c(N(CC(=O)NCc2ccco2)C(=O)CCC(=O)Nc2ccccn2)c1 -8.6%
c1ccc(CC2CCN(c3nc4ccccc4n4cnnc34)CC2)cc1 -7.81%
COc1ccc(C(=O)Nc2ccc(-n3nncc3C(C)(C)C)cc2)cc1 -18.4%
N#Cc1ccc(-c2ccc(Cl)cc2)nc1Oc1ccc(F)cc1 -5.52%
CCc1ccc(N(CC(=O)Nc2sc3c(c2C(=O)OC)CCCC3)S(C)(=O)=O)cc1 -5.8%
Cc1ccc(CC2C(=O)N(c3ccc(F)cc3)C(=O)C2C)cc1 (stereo not given) -10.9%
CC(=O)NC(C)c1nc2ccccc2n1Cc1ccccc1F (stereo not given) -8.31%
CCC(C(=O)OC)n1cnc2scc(-c3ccc(C)cc3)c2c1=O (stereo not given) -1.08%
COc1ccc(S(=O)(=O)Nc2cccc3c2O[C@H](CN(C)S(=O)(=O)c2ccc(OC)cc2)[C@@H](C)CN([C@H](C)CO)C3=O)cc1 -15.4%
O=C1NC(=O)C(CCc2ccccc2)(c2ccccc2)N1 (stereo not given) -9.95%
N#Cc1c(N)n(CCOC(=O)c2ccc(Cl)cc2)c2nc3ccccc3nc12 3.34%
Cc1cccc(NC(=O)C2CCCN(C(=O)Nc3ccc(F)cc3)C2)c1C (stereo not given) 25%
O=S(=O)(c1ccccc1)N(Cc1cccc(F)c1)c1ccccc1 6.33%
CCNc1c(NS(=O)(=O)c2ccc(C3CCCCC3)cc2)c(=O)oc2ccccc12 27.9%
COc1ccc(-c2[nH]ncc2CN(C)Cc2c(C)n[nH]c2C)c(OC)c1 6.55%
O=C(C1CCCN1S(=O)(=O)c1ccc(Br)cc1)N1CCOCC1 (stereo not given) -2.49%
O=C(c1ccc(Cl)s1)N(Cc1nnc(-c2ccccc2Cl)o1)C1CC1 -9.93%
CCN(CC)Cc1c(C(=O)N/N=C/c2cccc(OCc3ccc(F)cc3)c2)nnn1-c1nonc1N -0.16%
CCOC(=O)N1CCN(C(=O)Cc2ccc(-n3c(=S)[nH]c4ccccc4c3=O)cc2)CC1 -0.7%
O=C1N(Cc2ccc3c(c2)OCO3)c2ccccc2C1(O)c1c[nH]c2ccccc12 (stereo not given) 2.95%
CCCCNc1nc2c(c(=O)n(C)c(=O)n2C)n1Cc1cccc(OC)c1 13.6%
Cc1c(C(=O)NNC(=O)c2ccncc2)oc2ccccc12 -2.61%
Brc1ccccc1C1N=C(c2ccccc2)NO1 (stereo not given) -3.82%
COc1cccc(C2SCC(=O)N2c2cccc(C)c2)c1OC (stereo not given) 3.87%

inhibition, active:
Cn1c(=O)c([N+](=O)[O-])c(Oc2ccccc2)c2ccccc21 54.9%
COc1ccc(CCNc2ncnc3c2nnn3Cc2ccccc2)cc1 56%
Cc1cccc(Nc2ccccc2C(=O)NCc2ccco2)c1C 99.8%
CCOc1ccc(-c2nnc(-c3ccco3)o2)cc1 55%
O=C1C(Cl)=C(Oc2ccccc2)C(=O)c2ccccc21 55.1%
CN(C)c1ccc(NC(=O)c2ccncc2)c2ccccc12 57.2%
COC(=O)C1CC2=C(CC(C)(C)CC2=O)N(c2ccccc2)C1=O (stereo not given) 54.1%
CCOc1ccc(C(=O)NC2CCN(CC(=O)NCc3cccs3)CC2)cc1 54.6%
COc1ccc(/C=C2\SC(=S)N(CCC(=O)Nc3ccccn3)C2=O)cc1OC 73.7%
Cc1ccc(C2(C)NC(=O)N(CC(=O)Nc3ccccc3C(=O)N3CCCCC3)C2=O)cc1 (stereo not given) 56.8%
Cc1ccc(Cl)cc1-c1ccc(/C=N/n2cnnc2)o1 63.3%
Cc1ccc(S(=O)(=O)/N=C(/Nc2ccccn2)c2ccc(Cl)cc2)cc1 70.7%
